Screening results: PubChem BioAssay, several laboratories
FAS TE block: FAS thioesterase (human) inhibition; recombinant FAS-TE, OMFH fluorogenic substrate, fluorescence endpoint; inhibition, % at 15 µM; 360,000 tested, 0.67% active; AID 602261;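 active means compounds whose normalised, plate-corrected inhibition of enzyme fluorescence in the single-dose primary screen is 50% or more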;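 further: 0% = DMSO with enzyme and 100% = substrate without enzyme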
Runt-SMMHC FRET: Runt domain-CBFb-SMMHC interaction inhibition. Cerulean-Runt/Venus-CBFb-SMMHC FRET ratio 530/480, 1 h. inhibition, % at 20 µM. 220,000 tested, 0.74% active. AID 1434;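 active means mean inhibition across duplicate retests at 20 µM reaching about 50%, limit read from the data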;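 further: 0% = DMSO wells and 100% = wells with excess untagged CBFb-SMMHC; inhibitors lower the FRET ratio by blocking Runt binding to CBFb-SMMHC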
Target sequence (Q01196 whole entry, looked up, the tested form may be a part): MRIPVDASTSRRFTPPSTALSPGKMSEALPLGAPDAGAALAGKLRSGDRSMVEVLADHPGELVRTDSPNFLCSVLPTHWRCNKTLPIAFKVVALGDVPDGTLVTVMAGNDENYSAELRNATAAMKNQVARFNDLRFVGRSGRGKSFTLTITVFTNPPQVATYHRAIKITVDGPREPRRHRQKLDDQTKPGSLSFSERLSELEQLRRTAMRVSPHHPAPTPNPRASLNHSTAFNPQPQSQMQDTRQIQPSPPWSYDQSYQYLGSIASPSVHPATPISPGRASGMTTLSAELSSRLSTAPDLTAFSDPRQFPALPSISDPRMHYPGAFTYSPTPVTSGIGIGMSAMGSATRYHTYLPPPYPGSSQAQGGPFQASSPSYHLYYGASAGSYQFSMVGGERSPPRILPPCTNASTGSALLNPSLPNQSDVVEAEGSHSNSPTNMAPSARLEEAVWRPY
Target sequence (Q13951 whole entry, looked up, the tested form may be a part): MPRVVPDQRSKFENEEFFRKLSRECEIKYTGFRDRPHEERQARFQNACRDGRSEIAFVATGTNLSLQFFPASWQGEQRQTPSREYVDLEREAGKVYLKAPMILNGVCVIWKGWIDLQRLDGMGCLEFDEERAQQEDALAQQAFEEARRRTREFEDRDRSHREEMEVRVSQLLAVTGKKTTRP
RanGTP-Impb inh: inhibitors of RanGTP-importin-beta interaction, primary screen, biochemical, FRET, CFP-Ran, YFP-importin-beta, homogeneous; cell-free CFP-Ran/YFP-importin-beta FRET ratio; inhibition, % (concentration not given with the values); 300,000 tested, 1.1% active;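 active means more than half of the replicate wells show a fall in the fluorescence ratio signal beyond about 16%, limit read from the data, passing the limit was not always enough; inconclusive means exactly half of the replicate wells pass the set limit; inactive means fewer than half of replicates pass the limit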;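 further: 0% = DMSO wells and 100% = Ran loaded with GDP instead of GTP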
Calpain2 inh: calpain II (pig) inhibition; purified calpain II, fluorogenic peptide substrate, 30 min; inhibition, % at 16 µM; 220,000 tested, 0.37% active; AID 1236;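 active means inhibition above about 50%, limit read from the data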
Runt-CBFb FRET: blocks binding of human RUNX1 Runt domain to CBFb; AID 1496; Q01196+Q13951; inhibition, % at 20 µM; Cerulean-Runt/Venus-CBFb FRET ratio 530/480, 1 h; 220,000 tested, 0.46% active;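 active means inhibition over about 50% at 20 µM in the single-dose screen, limit read from the data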;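 further: 0% = DMSO wells and 100% = excess unlabeled CBFb competitor control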
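Assay system: Cerulean-Runt domain fusion protein, energy donor; Signal: fluorescence energy transfer, 422 nm excitation, 530/480 nm emission; Timing: 1 h compound exposure, room temperature; Control set: unlabeled CBFb; Medium: Tris buffer pH 7.5 with salts and BSA; Compound: single test concentration of 20 µM, 1% DMSO final; Probe or stimulus: Venus-CBFb 100 nM.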
Numbers without * were called inactive; i = inactive; ? = inconclusive; . = no result shown. In the library only some 2.1% were active in any assay of this set; here they are far more common.

SMILES | FAS TE block | Runt-SMMHC FRET | RanGTP-Impb inh | Calpain2 inh | Runt-CBFb FRET
COCCn1c(-c2cccs2)nc2nc3ccccc3nc21 | 3 | 87* | 7 | -312 | 41
COc1cc(S(=O)(=O)NC2CCCCC2C)ccc1F (centres undefined) | 3 | . | -3 | . | .
COc1ccc(NC(=O)CN(CC(=O)Nc2ccc(OC)cc2)C(C)(C)CO)cc1 | 0 | . | -2 | . | .
O=C(NC1CCSc2ccccc21)c1c(F)cccc1Cl (centres undefined) | 4 | . | 5 | . | .
O=C(Cn1nc(-c2ccco2)ccc1=O)Nc1cc(Cl)ccc1Cl | 29 | . | 6 | . | .
CSc1nc2ccc(NC(=O)c3ccc(Cl)s3)cc2s1 | 2 | -16 | . | -133 | -5
O=C(/C=C/c1ccccc1[N+](=O)[O-])N1CCc2ccccc2C1 | 13 | . | -4 | . | .
CC1=CC(c2ccccc2)n2nc(NS(=O)(=O)c3ccc(C)cc3)nc2N1 (centres undefined) | -5 | 85* | . | i | 35
Cc1cccc(OCCC(=O)OCC(=O)N2c3ccccc3NC(=O)C2(C)C)c1 | 5 | . | . | . | .
COc1ccc(C2C3=C(CC(C)(C)CC3=O)N(CCN3CCOCC3)C3=C2C(=O)CC(C)(C)C3)cc1 | -9 | 81* | 71* | -158 | 91*
COc1ccccc1C(=O)OCCc1ccccc1 | -1 | . | . | . | .
CN(C)CCCNc1c2ccccc2nc2ccccc12 | -1 | . | 108* | . | .
CC1CCCN(S(=O)(=O)c2ccc(C(=O)Nc3sc4c(c3C(N)=O)CCN(C)C4)cc2)C1 (centres undefined) | -5 | . | 29* | . | .
CN1CC(=O)N(CC(=O)Nc2ccc(N3CCOCC3)cc2)C1=O | -5 | . | . | . | .
Cc1[nH]n(-c2ccccc2)c(=S)c1C=Nc1ccc([N+](=O)[O-])cc1 | -9 | 74* | . | -11 | -7
O=C(OCC(=O)N1CCN(S(=O)(=O)c2ccc(Cl)cc2)CC1)C1CC1 | -5 | . | . | . | .
Cc1cccn2c(=O)c3cc(C(N)=S)c(=N)n(CCCN4CCOCC4)c3nc12 | -5 | 88* | -2 | -60 | 4
CC(C)CN1C(=O)c2ccc(C(=O)Nc3ccc(OCC(=O)O)cc3)cc2C1=O | -6 | . | 7 | . | .
O=C(NCc1ccccc1C(F)(F)F)c1cccc2c1C(=O)c1ccc(N3CCC(N4CCCCC4)CC3)cc1S2(=O)=O | -38 | . | . | . | .
CC(=O)N1Cc2cc(C(=O)NCC(F)(F)F)nc(-c3cccc(-c4cc5ccccc5o4)c3)c2[C@H]1CCO | -1 | . | . | . | .
Cc1ccc(C)c(-n2c(-c3ccco3)n[nH]c2=S)c1 | -3 | . | 15* | . | .
CSCC(C)N1CCC(Oc2cccc(C(=O)NCc3ccccn3)c2)CC1 (centres undefined) | -4 | . | 30* | . | .
CC1(C)Cc2c(sc3ncn4c(=S)[nH]nc4c23)CO1 | -2 | 60* | 2 | 33 | 46
O=C1c2ccc(Br)cc2C(=O)N1c1ccc(Cc2ccncc2)cc1 | -7 | . | . | 88* | .
CC(=O)c1cc2c(cc1NC(=O)Nc1cccc(Cl)c1)OCCO2 | -30 | 62* | ? | -388 | 19
SMILES | FAS TE block | Runt-SMMHC FRET | RanGTP-Impb inh | Calpain2 inh | Runt-CBFb FRET
CN(Cc1ccccc1F)Cc1cc(=O)oc2cc(O)c(Cl)cc12 | -2 | . | 67* | . | .
CCOc1ccc(NC(=O)CSc2ccccc2N)cc1 | -1 | -7 | 1 | 1 | 1
CN1CCc2c(C#N)c(N3CCCCC3)nc(NCc3ccccc3)c2C1 | -2 | 11 | 4 | -202 | 11
O=C(NC1CCCc2ccccc21)c1c(F)cccc1Cl (centres undefined) | 3 | . | 1 | . | .
Cc1ccccc1N1CC(=O)N(c2ccccc2C)CC1=O | -2 | -1 | -2 | -39 | -2
CCOC(=O)[C@@H]1[C@H]2COc3ccc(Br)cc3[C@H]2N2C(=O)N(c3ccc(Br)cc3)C(=O)[C@]12C | 42 | . | -3 | . | .
CC(=O)Oc1c(/C=C(\C#N)C(N)=O)[nH]c2ccccc12 | -28 | 20 | 16* | 15 | 34
CCOC(=O)/C(C#N)=C1/C=C(C)NC(c2ccccc2O)=N1 | 1 | 61* | 3 | -11 | 25
NC(=O)c1cc(S(=O)(=O)N2CCOCC2)ccc1Sc1ccccc1N | -6 | . | . | . | .
Cc1ccc(C(=O)N2N=C3c4ccccc4S(=O)(=O)N3[C@H]2N(C)C)cc1 | -4 | 2 | 5 | -31 | 0
Cc1ccc(O)c(Nc2c3ccccc3nc3ccccc23)c1 | -15 | . | 24* | . | .
O=C(CN1C(=O)NC(c2ccccc2)(c2ccccc2)C1=O)NCCc1ccc(F)cc1 | 19 | . | . | . | .
C(=NOCc1ccccc1)c1cccnc1 | -4 | . | . | . | .
COc1cccc(CNC(=O)CNC(=S)N(Cc2ccccc2)Cc2ccccc2F)c1 | 21 | -2 | -2 | 54* | -2
Cc1ncc([N+](=O)[O-])n1CC(=O)Nc1ccc(F)cc1 | -5 | . | -5 | . | .
Cc1cccc(Cn2c(=O)n(Cc3ccco3)c(=O)c3ccccc32)c1 | 23 | 3 | -1 | 55* | 4
COc1ccc(NC(=O)Nc2ccc(C)cc2OC(F)F)cc1OC | 1 | 4 | 6 | 53* | -1
CCOCCCn1c(=NC(=O)c2cccs2)c(C#N)cc2c(=O)n3ccccc3nc21 | 28 | 81* | 105* | 5 | 86*
COC(=O)/C=C1\NCCNC1=O | -4 | -3 | 1 | 3 | 2
CCOC(=O)C1CCCN(c2c(NCCCN(C)c3ccccc3)c(=O)c2=O)C1 (centres undefined) | -6 | 0 | 2 | 100* | 2
CCCN(C(=O)COC(=O)C12CCC(=O)N1c1ccccc1S2)c1c(N)n(Cc2ccccc2)c(=O)[nH]c1=O (centres undefined) | -5 | . | 5 | . | .
CCCc1nn2c(N)c(/C=C3\C=Nc4ccccc43)c(=O)nc2s1 | -4 | -23 | -11 | -29 | 4
CCOC(=O)c1cc2ccc3ccccc3c2oc1=O | -3 | . | 73* | . | .
CC(=O)NNC(=O)CCn1c2c(c3ccccc31)CCCC2 | -2 | -5 | -5 | -22 | -3
CSc1nc(N)c2c(n1)OC(N)=C(C#N)C2c1cccnc1 (centres undefined) | -15 | 2 | 105* | -11 | 2
CC1CCN(S(=O)(=O)c2ccc(NC(=O)C3CCCCC3C(=O)O)cc2)CC1 (centres undefined) | 0 | . | . | . | .
COc1ccc(-c2ccc(CCC(=O)O)n2CC2CCCO2)cc1 (centres undefined) | -5 | 75* | ? | -191 | 32
Cc1ccc(NC2=CC(=O)CC(c3ccc(Cl)cc3)C2)cc1 (centres undefined) | 0 | 0 | 35* | -8 | 0
O=C(NCc1ccc2c(c1)OCO2)c1ccc2c(c1)C(=O)N(Cc1cccnc1)C2=O | -12 | 0 | 25 | 16 | 2
Cc1ccc(S(=O)(=O)Nc2cccc(-c3ccc(N4CCCCCC4)nn3)c2)cc1C | 39 | . | 7 | . | .
